Source: PubChem
This is a sample that favours compounds with a hit; in the whole collection about 2% have one here.
PKA-R1A activ: activators of PKA-R1A holoenzyme, primary screen, biochemical, fluorescence polarization, Cy5-IP20, bovine R1A, mouse PKAc; cAMP-dependent protein kinase type I-alpha regulatory subunit (Bos taurus) + …; PKA-R1A dissociation; scaled: DMSO 0%, 113 µM cGMP 100%; activation, % at 11.4 µM; 340,000 tested, 0.083% active; AID 504707, 2011;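 active = percent activation above the mean of all tested compounds plus 3 SD, cut at about 19% in these data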;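 note: higher means more PKAc released from R1A so a rise in polarization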
dFosB activator: activators of delta FosB homodimer, primary screen, biochemical, fluorescence polarization, TAMRA-CDK5 oligo, single point. activation, % at 25 µM. purified delta FosB; percent of positive-control signal above neutral wells. Protein FosB (Mus musculus), P13346. 340,000 tested, 0.99% active. AID 493131, 2011;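 active = mean activation above about 17%, with every replicate also reaching it, limit read from the data, passing the limit was not always enough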
PKA-R2B activ: activators of PKA-R2B holoenzyme, primary screen, biochemical, fluorescence polarization, Cy5-IP20, human. cAMP-dependent protein kinase catalytic subunit beta (Homo sapiens) + cAMP-dependent …. PKA-R2B holoenzyme dissociation; R2B truncated from residue 108, S112A mutant; 0% DMSO only, 100% 113 µM cGMP. activation, % at 11.4 µM. 340,000 tested, 0.079% active. AID 504700, 2011;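 active = activation above a cutoff set at the mean over all compounds plus 3 SD, cut at about 18% in these data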;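 note: higher means more holoenzyme dissociation and a rise in polarization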
NTR1 ag: agonists of human NTR1, primary screen, imaging, U2OS cells, beta-arrestin-GFP, high content. NTR1-U2OS beta-arrestin-GFP spot imaging, agonist mode. activation, % at 20 µM. 330,000 tested, 0.17% active. AID 493036, 2011;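 active = activation at or above 40% of the spot to cytoplasm intensity ratio, with at least 20 cells analyzed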;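 note: 0% = DMSO without peptide and 100% = 100 nM NTR1 peptide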
Target sequence (P30989 whole entry, looked up): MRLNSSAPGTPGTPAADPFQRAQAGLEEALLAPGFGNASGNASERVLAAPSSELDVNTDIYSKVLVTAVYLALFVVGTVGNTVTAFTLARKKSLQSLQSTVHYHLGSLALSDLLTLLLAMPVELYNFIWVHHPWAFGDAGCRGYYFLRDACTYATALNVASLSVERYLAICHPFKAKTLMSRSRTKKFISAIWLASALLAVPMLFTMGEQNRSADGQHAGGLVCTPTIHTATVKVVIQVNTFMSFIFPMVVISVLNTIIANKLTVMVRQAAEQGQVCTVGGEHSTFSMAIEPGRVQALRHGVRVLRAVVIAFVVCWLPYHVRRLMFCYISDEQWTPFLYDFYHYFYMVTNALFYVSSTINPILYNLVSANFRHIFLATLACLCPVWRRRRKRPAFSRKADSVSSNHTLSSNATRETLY
CAL PDZ FP-1: untagged CAL PDZ binding inhibitors, primary screen, biochemical, fluorescence polarization, HTS. inhibition, % at 24.9 µM. Golgi-associated PDZ and coiled-coil motif-containing protein (Homo sapiens), Q9HD26. 300,000 tested, 0.92% active. purified CAL PDZ, TMR-peptide fluorescence polarization, 1 h;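 active = mean inhibition of at least 30% with at least half of replicates also reaching 30%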;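 note: 0% = DMSO neutral control and 100% = excess unlabeled competitor peptide PRC23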
CAL PDZ FP-2: CAL PDZ peptide-binding inhibitors, primary screen, biochemical, fluorescence polarization, Cer-tagged CAL PDZ, HTS | inhibition, % at 20 µM | purified CAL PDZ, TMR-peptide fluorescence polarization, 1 h | 330,000 tested, 0.02% active | AID 504414, 2011;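 active = highest replicate inhibition of at least 40%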;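 note: plate controls were DMSO neutral control wells for no effect and unlabeled competitor peptide control wells for full effect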
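Read-out basis: mP drop reported as inhibition | Assay system: Tagged CAL PDZ protein CerCALP, purified | Benchmarks: Unlabelled peptide for full inhibition, DMSO wells as neutral | Schedule: 1 h incubation at room temperature before polarization reading | Buffer or medium: Sodium phosphate/NaCl buffer pH 7.4 with TCEP, IgG, Thesit | Doses: Single point, 20 µM | Measured by: Fluorescence polarization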
R1A FP artifact: FP signal interference without PKA proteins, confirmation, artefact control for PKA-R1A activator project, biochemical, fluorescence polarization, triplicate; 280 tested, 7% active; activation, % at 11.4 µM; Cy5-IP20 peptide alone, fluorescence polarization artifact counterscreen; shares compounds with PKA-R1A activ;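 active = mean activation over triplicate runs exceeds the adjusted cutoff derived for the parent primary screen, cut at about 19% in these data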;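 note: no PKA protein present so any polarization rise reflects compound interference; 0% = tracer peptide mix alone and 100% = mix with added PKA catalytic subunit; higher means stronger polarization artifact and likely false positive in parent screen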
PKA-R1A act conf: activators of PKA-R1A holoenzyme, confirmation, biochemical, fluorescence polarization, Cy5-IP20, triplicate; shares compounds with PKA-R1A activ; PKA-R1A holoenzyme dissociation; activation, % at 11.4 µM; 280 tested, 9% active; AID 504800, 2011;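 active = mean activation over replicate wells exceeds the adjusted hit threshold taken from the earlier primary screen, cut at about 20% in these data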;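 note: 0% = holoenzyme mix with DMSO only and 100% = cGMP-activated control wells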
Active calls of the source: *; / = not tested or not shown.

SMILES	PKA-R1A activ	dFosB activator	PKA-R2B activ	NTR1 ag	CAL PDZ FP-1	CAL PDZ FP-2	R1A FP artifact	PKA-R1A act conf
Cc1ccnc(SCc2cc(=O)c(OC(=O)c3cc([N+](=O)[O-])ccc3Cl)co2)n1	19*	-4	2	-1	-1	0	2	3
CCSc1nc2c(c(=O)[nH]1)C(c1cccnc1)C(C(=O)OC)=C(C)N2 (centres undefined)	20*	-5	3	-1	-5	-1	2	-2
O=c1c(Cl)c(NCc2ccccc2Cl)cnn1C12CC3CC(CC(C3)C1)C2	19*	-2	15	27	-5	-2	0	-1
COc1cccc2cc(-c3nnc(SCC(=O)Nc4cc(C(F)(F)F)ccc4Cl)n3N)oc12	20*	-1	8	4	-2	1	-2	0
CC(C#N)N1CCN(S(=O)(=O)c2ccc3c(c2)CCC3)CC1 (centres undefined)	-3	5	-13	0	2	-1	/	/
O=C(O)c1nn(CC(=O)N2CCC(Cc3ccccc3)CC2)c(=O)c2ccccc12	21*	-14	-5	1	/	-1	1	3
O=c1c2ccccc2nc2sc(Nc3cccc(Cl)c3)nn12	6	-1	-10	0	1	0	/	/
COc1ccccc1C(CNC(=O)CNC(=O)c1cccc(Cl)c1)N1CCCC1 (centres undefined)	5	3	-7	/	/	0	/	/
COc1ccc(Nc2ncnc3ccccc23)c(OC)c1	12	0	3	21	6	-1	/	/
Cc1ccc(S(=O)(=O)n2cnc(C)c2)cc1	20*	-5	4	-1	/	0	3	3
CCCCNC(=O)Oc1ccc(C(=O)N2c3ccccc3NC(=O)C2C)cc1 (centres undefined)	5	0	10	-1	-2	/	/	/
CNc1ncnc2c1cnn2C1CCCCO1 (centres undefined)	-5	-1	6	/	0	-2	/	/
Cc1cc(NC(=O)CSCC(=O)OCC(=O)Nc2cc(C)c(C)cc2[N+](=O)[O-])no1	20*	-9	-6	0	-6	-2	6	10
C/C(=N\NC(=O)c1ccoc1C)c1ccc(Cl)s1	20*	7	-4	1	-3	-1	2	5
CCc1nn(CC(=O)NCCCN(CC)Cc2ccccc2)c(=O)c2cc3sccc3n12	-13	-3	-8	3	-1	-3	/	/
COC(=O)C1(C)Nc2ccccc2C(=O)N1c1ccccc1OC (centres undefined)	23*	0	12	4	-3	0	2	1
COC(=O)C[C@H]1C[C@H]2c3cc(NC(=O)Cc4ccncc4)ccc3O[C@H]2[C@@H](CO)O1	-1	/	1	/	/	/	/	/
COc1ccc(Nc2cc(C)nc3ncnn23)cc1Cl	22*	-4	0	-2	-2	-1	2	-3
COc1cccc(NC(=O)CN(C)C(=O)CCNS(=O)(=O)c2ccc(C)cc2)c1	19*	-7	11	3	-2	0	3	2
Nc1ccccc1Oc1c(F)c(F)c(Oc2ccccc2N)c(F)c1F	-14	5	8	4	-5	1	/	/
COc1cc(NC(=O)c2cccnc2)ccc1-c1cc2ccccc2oc1=O	/	/	/	2	/	/	/	/
CNC(=O)/C(C#N)=C/c1ccc(-c2ccccc2[N+](=O)[O-])o1	-17	5	-6	0	-4	0	/	/
COc1ccccc1Oc1coc2cc(OCC(N)=O)ccc2c1=O	19*	-1	-4	0	-1	-1	1	4
COc1cc(OC)cc(-c2nc(-c3ccccc3OC)no2)c1	19*	-17	12	2	-2	-1	3	5
O=C(CCN1C(=O)c2ccccc2S1(=O)=O)NCc1ccccc1Cl	4	-7	-11	2	0	-1	/	/
SMILES	PKA-R1A activ	dFosB activator	PKA-R2B activ	NTR1 ag	CAL PDZ FP-1	CAL PDZ FP-2	R1A FP artifact	PKA-R1A act conf
O=C(NCc1ccco1)C1CC2CCC1C2 (centres undefined)	20*	-9	2	0	-8	-6	0	-1
CCCCS(=O)(=O)N1CCCC(C(=O)Nc2ccc3c(c2)CCC3)C1 (centres undefined)	19*	-3	1	0	0	1	0	1
Cc1ccccc1-n1c(=O)cc(NCc2ccc3c(c2)OCO3)[nH]c1=O	1	-4	3	2	/	0	/	/
CCOc1ccccc1N1C(=O)CC(Sc2ccccc2N)C1=O (centres undefined)	-7	/	-5	/	/	/	/	/
Cc1ccc(-c2cc(C(=O)N3CCOCC3)no2)cc1	21*	-3	5	1	-1	-3	6	5
O=C(COC(=O)C1CC(=O)N(Cc2ccco2)C1)Nc1ccc(F)cc1F (centres undefined)	20*	2	-8	0	-1	0	-4	-1
COc1cccc(CN(C)C(=O)CSCC(=O)Nc2cc(C)on2)c1OC	-12	-12	-14	0	0	-2	/	/
CCOC(=O)C1CCN(CC(C)(C)NS(=O)(=O)c2ccccc2)CC1	21*	-2	7	0	-4	-1	0	-4
